Screening results from PubChem.
m5-HT2A agonist – agonists of mouse serotonin 5-HT2A receptor (HTR2A); activation, % at 7.6 µM; actives 0.66% (n = 360,000); CHO-K1 mHTR2A beta-arrestin complementation, luminescence; percent of 30 µM serotonin response; P35363;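 active means activation above a run cutoff, the mean activation of all tested compounds plus 3 SD, cut at about 14% in these data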;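 further: 0% = plate median of compound wells and 100% = 30 µM serotonin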
MC4R antag cAMP – antagonists of human melanocortin 4 receptor (MC4R). P32245. MC4R-expressing cells, MTII-stimulated cAMP, LANCE TR-FRET. inhibition, % at 6.5 µM. actives 0.48% (n = 360,000);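 active means inhibition above its plate's cutoff, the mean of tested wells on that plate plus 3 SD, cut at about 29% in these data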;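 further: 0% = Melanotan II alone and 100% = Melanotan II plus saturating MCL0020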
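Test system: U2OS cells stably expressing human melanocortin 4 receptor (MC4R); also added: Melanotan II challenge; compound: 6.5 µM single dose; timing: 30-min compound preincubation, 1-h Melanotan II challenge, 1-h detection, room temperature; signal: Eu-cAMP/anti-cAMP TR-FRET, emission 671 nm; repeats: one well per compound, no replicates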
AHR activator – activates the human aryl hydrocarbon receptor; P35869; AHR-responsive luciferase reporter cells, luminescence; activation, % at 5 µM; actives 2.5% (n = 320,000); AID 2796; in the data active means activation above about 47%;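 further: 0% = vehicle wells and 100% = reference agonist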
Target sequence (P35869 whole entry, looked up): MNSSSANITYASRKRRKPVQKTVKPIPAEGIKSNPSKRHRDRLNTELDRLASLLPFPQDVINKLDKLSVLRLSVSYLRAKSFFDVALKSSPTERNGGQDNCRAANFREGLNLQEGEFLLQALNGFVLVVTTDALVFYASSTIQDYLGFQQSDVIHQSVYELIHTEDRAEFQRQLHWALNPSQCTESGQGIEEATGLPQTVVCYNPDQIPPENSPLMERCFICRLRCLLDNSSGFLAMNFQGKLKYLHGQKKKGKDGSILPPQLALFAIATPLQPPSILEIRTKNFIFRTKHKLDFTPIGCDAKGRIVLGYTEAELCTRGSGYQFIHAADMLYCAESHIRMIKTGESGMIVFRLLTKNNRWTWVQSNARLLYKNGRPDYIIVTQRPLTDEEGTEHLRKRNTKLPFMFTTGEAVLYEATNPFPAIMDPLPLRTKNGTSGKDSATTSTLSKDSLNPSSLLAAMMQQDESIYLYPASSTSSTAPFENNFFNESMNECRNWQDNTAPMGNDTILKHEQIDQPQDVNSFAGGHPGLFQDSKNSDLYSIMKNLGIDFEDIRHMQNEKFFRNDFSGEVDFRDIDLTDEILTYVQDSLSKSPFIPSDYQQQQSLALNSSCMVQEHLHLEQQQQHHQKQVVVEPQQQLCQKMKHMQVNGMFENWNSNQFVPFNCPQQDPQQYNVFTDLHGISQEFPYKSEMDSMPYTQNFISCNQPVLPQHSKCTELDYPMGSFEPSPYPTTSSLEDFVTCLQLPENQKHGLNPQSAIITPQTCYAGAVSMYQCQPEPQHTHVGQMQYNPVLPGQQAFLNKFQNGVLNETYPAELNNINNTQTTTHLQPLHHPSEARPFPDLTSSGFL
MC4R ag barr – agonists of human melanocortin 4 receptor (MC4R) beta-arrestin; P32245; U2OS MC4R beta-arrestin complementation, luminescence; percent of melanotan II response, DMSO zero; activation, % at 8.9 µM; actives 0.98% (n = 360,000); AID 540308;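 active means activation above a per-plate cutoff, the mean activation of sample wells on that plate plus 3 SD, cut at about 8% in these data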
FXN GAA850 act – frataxin GAA850 promoter activation; activation, % at 6 µM; actives 0.56% (n = 360,000); HEK293 lucGAA850 FXN promoter luciferase reporter, 24 h; percent of 10 µM SAHA response;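 active means activation above the average of all compounds screened plus 3 SD, cutoff fixed separately per campaign, cut at about 7.5% in these data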;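 further: 0% = DMSO wells and 100% = 10 µM SAHA wells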
MC4R barr conf – human MC4R beta-arrestin agonism confirmation; shares compounds with MC4R ag barr; U2OS MC4R beta-arrestin recruitment, luminescence; scaled DMSO 0%, Melanotan II 100%; activation, % at 8.9 µM; actives 31% (n = 2,400); AID 602192;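 active means mean activation across replicates above the hit cutoff set in the earlier primary screen, cut at about 8% in these data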
MOR-DOR barr ag – activates mu-delta opioid heterodimer, MC4R agonist counter-screen; shares compounds with MC4R ag barr; U2OS PathHunter beta-arrestin, beta-gal luminescence; percent of deltorphin B response, DMSO zero; activation, % at 9.2 µM; actives 5.8% (n = 2,400); AID 602194;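 active means mean activation across replicates exceeds the hit threshold derived in the earlier primary screen, cut at about 18% in these data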;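 further: 100% = deltorphin B at 0.9 µM final and 0% = DMSO alone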
An asterisk follows results filed as active; . = no result shown. This is a sample that favours compounds with a hit; in the whole collection about 4.7% have one here.

SMILES | m5-HT2A agonist | MC4R antag cAMP | AHR activator | MC4R ag barr | FXN GAA850 act | MC4R barr conf | MOR-DOR barr ag
CCOc1ccc(-c2n[nH]c(C)c2Oc2ccccc2OC)c(O)c1 | 0 | 11 | 40 | 12* | 3 | 3 | 7
COc1ccc(NC(=S)N/N=C/c2ccc(F)c(F)c2)cc1 | 0 | 12 | 114* | 14* | 2 | 3 | 7
Cc1cc(C)c2nc(-c3ccccn3)cc(C(=O)Nc3cc(C)on3)c2c1 | 7 | 14 | 11 | 16* | -2 | 3 | 4
CCCCN(CCO)c1ncnc2sc(-c3ccccc3)cc12 | 4 | -11 | 11 | 4 | 2 | . | .
O=C1NCCNC1c1ccccc1 (stereo not drawn) | 5 | 1 | . | 0 | 1 | . | .
NNC(=O)c1cccc(COc2ccccc2Br)c1 | -5 | 6 | -6 | -1 | 3 | . | .
COC(=O)[C@]12CCCCC=C1N(Cc1ccc3c(c1)OCO3)C(=O)[C@H](CC(=O)NCC13CC4CC(CC(C4)C1)C3)C2 | -6 | . | . | . | . | . | .
COc1ccc(-c2cc(C(F)(F)F)nc(SCC(=O)NCc3cccs3)n2)cc1 | -1 | 3 | -5 | 16* | -2 | -2 | 2
CCN1CCCC1CNC(=O)c1ccc2c(c1)NC(=O)/C(=C\c1ccc(C)cc1)S2 (stereo not drawn) | -14 | 7 | -2 | 15* | -1 | 13* | 3
COc1cccc(-c2cnc3c(NC=O)cc(-c4ccc(N(C)C)cc4)cn23)c1 | 2 | -5 | . | 15* | -2 | 8 | 2
COCCN(CCOC)c1nc(-c2ccc(C)cc2)nc2ccccc12 | -4 | 12 | 32 | 1 | 3 | . | .
O=C1NC2(NN1c1ccccc1)C1CC3CC(C1)CC2C3 (stereo not drawn) | 5 | 15 | 2 | 18* | 0 | 3 | 5
CCOC=C1SC(=S)N(c2ccccc2OC)C1=O | -1 | 0 | . | 0 | -2 | . | .
CC1(c2nnnn2Cc2ccccc2)CCC(=O)N1CC1CCCCC1 (stereo not drawn) | -3 | . | . | . | . | . | .
N#Cc1cn(Cc2ccco2)c(=O)[nH]c1=O | -3 | 2 | . | -2 | 0 | . | .
CCCCCCn1c(=O)n2n(c1=O)C[C@]1(OC(=O)NC3CCCC3)CN(S(=O)(=O)c3ccc(C)cc3)C[C@]1(O)C2 | -3 | -8 | . | 1 | -3 | . | .
CC(C)c1c(C(=O)N/N=C/c2ccc(OCc3ccccc3)cc2)nnn1-c1nonc1N | -1 | -1 | -1 | 14* | -2 | 4 | 6
Cc1occc1C(=O)Nc1nnc(-c2cccs2)s1 | 8 | 9 | 76* | 13* | 5 | 4 | 10
COc1ccc(CCNC(=O)CSc2nc(-c3ccco3)cc(C(F)(F)F)n2)cc1OC | 1 | 6 | 0 | 2 | -3 | . | .
O=C1c2cccc3cccc(c23)C(=O)N1CC1CCN(CC(O)COc2ccc3ccccc3c2)CC1 (stereo not drawn) | 0 | -3 | -2 | 55* | -4 | 22* | 16
O=C(c1ccc(COc2ccccc2Br)o1)N1N=C(C(F)F)CC1(O)C(F)F (stereo not drawn) | -3 | 13 | 8 | 15* | -1 | 8 | 11
CC(OC(=O)c1cc2sccc2n1C)C(=O)NCc1ccc2c(c1)OCO2 (stereo not drawn) | 10 | 10 | 1 | 13* | -1 | -1 | 2
Cc1ccc(NC(=O)c2ncn(CCCN3CCN(Cc4cccc5ccccc45)CC3)n2)cc1C | -7 | 6 | . | 16* | -2 | 26* | 9
COc1ccc(/C=C2\CCC(C3CCCC3)C2=O)c(OC)c1 (stereo not drawn) | 3 | -12 | 14 | -1 | 2 | . | .
CCC1CCC(N2CCN(c3ccccc3F)CC2)CC1 (stereo not drawn) | -5 | -3 | 2 | 0 | -1 | . | .
SMILES | m5-HT2A agonist | MC4R antag cAMP | AHR activator | MC4R ag barr | FXN GAA850 act | MC4R barr conf | MOR-DOR barr ag
Cc1cccc(NC(=O)C2C3CCC4C(CCC32)C4(Cl)Cl)c1 (stereo not drawn) | 1 | 7 | 2 | 13* | 0 | 2 | 2
COC(=O)c1cc(=O)n(CCc2ccc(OC)cc2)c(=Nc2ccc(F)c(Cl)c2)s1 | 4 | 10 | 0 | 1 | 2 | . | .
CN(C)S(=O)(=O)c1ccc(NC(=O)Cc2ccc(S(=O)(=O)N3CCOCC3)s2)cc1 | -5 | 8 | 1 | -3 | 2 | . | .
CCCc1cc(=O)oc2c(C)c(OCC(=O)Nc3ccc(CN4CCOCC4)cc3)ccc12 | 0 | -2 | -4 | 16* | 1 | -1 | 2
O=C1C2C(c3cccc(/C=C/c4ccccc4)c3)CC=CC2C(c2ccc3ccccc3c2)N1Cc1ccccc1 (stereo not drawn) | 2 | -1 | 3 | -1 | 1 | . | .
CCC(=O)N(Cc1ccc(C)cc1)Cc1cc2cc3c(cc2[nH]c1=O)OCO3 | 2 | 10 | 17 | 2 | -1 | . | .
CC(C)C[C@H]1CNC(=O)C(=O)N1C[C@H](C)NC(=O)Cc1ccccc1 | -7 | -1 | -2 | -1 | 1 | . | .
O=[N+]([O-])c1cccc(N/N=C/c2cc([N+](=O)[O-])ccc2O)c1 | 10 | -10 | 54* | 11* | 1 | -6 | 3
Cc1cc(NC(=O)c2cccs2)n(-c2nc3ccccc3[nH]2)n1 | -3 | 4 | 14 | 12* | 2 | -1 | 2
COC(=O)c1sccc1NC(=O)c1ccc2c(c1)OCO2 | -3 | 9 | 8 | 15* | 0 | -1 | 2
O=C(CCSc1nnc2ccc3ccccc3n12)Nc1ccc(F)cc1 | -3 | 8 | -8 | 39* | 2 | 4 | 8
Nc1ccc(Sc2cnn(-c3ccccc3)c(=O)c2Cl)cc1 | -1 | 3 | 6 | 1 | 2 | . | .
CSc1ccccc1NC(=O)CN1CCN(c2ccccn2)CC1 | 5 | 9 | -2 | 1 | 2 | . | .
Cc1onc(-c2ccccc2Cl)c1C(=O)NC(=S)NCC(=O)c1ccccc1 | -2 | 3 | 5 | 19* | 4 | 4 | 5
COc1ccc(CNC(=O)CCN2C(=O)c3ccccc3C2=O)cc1OC | -4 | -4 | -2 | -1 | 2 | . | .
CS(=O)(=O)c1ccccc1-c1nnc(NC(=O)c2cccc(N3C(=O)CCC3=O)c2)o1 | -3 | -9 | -1 | -3 | 1 | . | .
CC1CC1C(=O)OCC(=O)N(C)c1c(N)n(Cc2ccccc2)c(=O)[nH]c1=O (stereo not drawn) | -2 | 8 | -1 | -2 | 1 | . | .
C=CCn1c(SCC(=O)c2ccc(OC)cc2)nnc1-c1cc2cccc(OC)c2o1 | 2 | -5 | 8 | 53* | 0 | 12* | 16
